T cruzi inh = blocks replication of Trypanosoma cruzi; AID 1885; T. cruzi beta-gal in NIH3T3, luminescence, 90 h; 300,000 tested, 1.4% active; inhibition, % (no concentration beside the values);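 active = mean inhibition across valid replicates above about 55%, limit read from the data; inconclusive = mean below that limit but half or more replicates reach it; inactive = mean below it, under half of replicates reach it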;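 note: signal also drops with host cell toxicity which is not excluded here; 0% = plate median of DMSO wells and 100% = zero luminescence signal; higher percent means less beta-gal luminescence so fewer parasites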
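System – NIH/3T3 host cells with β-galactosidase reporter T. cruzi · Doses – single 50 nL compound addition per well in DMSO · Reagent – 5000 T. cruzi trypomastigotes/well · Medium – Low-serum DMEM with 2% FBS · Timing – ≥90 h infection period, 3 h prior cell attachment · Evaluation – parasite load inhibition, % · Technique – GalScreen luminescence, 60 min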
Jurkat NFkB inh = lowers PMA/ionomycin-induced NF-kB signal in Jurkat cells | inhibition, % at 4 µM | AID 435003 | 330,000 tested, 0.53% active | PMA/ionomycin-induced NF-kB luciferase reporter, luminescence; in the data active = inhibition above about 50%
HSF1 activator = increases HSF-1 driven luciferase reporter signal | NIH3T3-HGL HSF-1 luciferase reporter, MG132, 8 h; 100% = twice DMSO control signal | activation, % at 9 µM | 300,000 tested, 1.7% active | AID 504408;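 active = mean replicate activation of at least 50% with a set share of replicates each reaching 50%; inconclusive = only one of those two conditions met; inactive = mean below 50% and too few replicates reaching it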;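 note: 0% = median of the neutral control wells and 100% = twice that signal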
697 NFkB inh = lowers PMA/ionomycin-induced NF-kB signal in 697 B cells | 697 B-cell NF-kB luciferase reporter, 16 h | inhibition, % at 4 µM | 330,000 tested, 0.33% active | AID 435022; in the data active = inhibition above about 35%
HSF1 inhib = HSF1 inhibition; NIH3T3-HGL HSE-luciferase, MG132-induced, luminescence 8 h; hits give low values; activity change, negative = inhibition, % at 7.5 µM (by protocol); 300,000 tested, 0.77% active; AID 2098;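 active = more than half of replicate wells show activity change below -50%, luminescence cut by over half; inconclusive = some wells, but at most half, below -50%; inactive = no replicate well below -50%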;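 note: luciferase reports HSF-1 transcriptional activity via heat shock element; 0% = median of DMSO wells and -100% = zero luminescence signal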
GPR7 antag = antagonists of human GPR7 (neuropeptides B/W receptor 1). 290,000 tested, 1.1% active. P48145. inhibition, % at 4.4 µM. GPR7-expressing cells, fluorescence antagonist assay; in the data active = inhibition above about 16%, passing the limit was not always enough;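 note: cells stimulated with the agonist NPW; 0% = agonist with vehicle and 100% = vehicle without agonist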
Target sequence (P48145 whole entry, looked up): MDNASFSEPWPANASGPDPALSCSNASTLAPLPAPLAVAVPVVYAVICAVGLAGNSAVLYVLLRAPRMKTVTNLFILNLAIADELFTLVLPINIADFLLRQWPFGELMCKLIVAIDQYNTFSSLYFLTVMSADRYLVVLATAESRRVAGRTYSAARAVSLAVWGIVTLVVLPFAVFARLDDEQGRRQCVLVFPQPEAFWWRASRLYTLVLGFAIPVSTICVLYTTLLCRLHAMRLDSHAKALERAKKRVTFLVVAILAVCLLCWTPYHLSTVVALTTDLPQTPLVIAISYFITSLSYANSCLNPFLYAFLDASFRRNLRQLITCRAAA
Starred values were filed as active, the others as inactive; ? = inconclusive; · = not tested or not shown; ! = repeats disagree. An excerpt weighted towards active compounds, which were near 4.8% of everything screened.

SMILES	T cruzi inh	Jurkat NFkB inh	HSF1 activator	697 NFkB inh	HSF1 inhib	GPR7 antag
O=C(c1ccc(Cn2c(=S)[nH]c3ccc(N4CCOCC4)cc3c2=O)cc1)N1CCN(c2ccc(F)cc2)CC1	85*	-23	10	-80	7	-6
CCOC(=O)Cc1cnc(NC(=O)NC(C(=O)OCC)(c2ccccc2)C(F)(F)F)s1 (stereo not drawn)	-5	3	113*	13	52	-5
CCOc1ccccc1NC(=O)CNC(=O)CNC(=O)Cc1ccccc1	1	6	8	-5	-6	-9
COc1cc(OC)c(OC)cc1/C=N/Nc1nc2ccccc2[nH]1	-25	-17	267*	-7	246	-7
O=C(O)CN1C(=O)/C(=C\c2ccccc2OCc2ccc(Cl)cc2Cl)SC1=S	1	40	-70	11	-66*	-9
O=C(N/N=C/CCc1ccccc1)C1CCCCC1	-1	13	-3	-4	-3	-4
CCN(CC(=O)N1CCN(Cc2ccccc2)CC1)S(=O)(=O)c1ccc(C)cc1	2	13	4	16	-2	-9
CC(=O)/C(=N\Nc1ccccc1)Sc1cccc2cccnc12	-1	4	187*	-17	167	1
C=CCNc1ncnc2c1cnn2-c1cccc(C)c1	-13	-126	21	-143	17	10
Cc1ccc(NC(=S)N2CCN(CCN3C(=O)c4cccc5cccc(c45)C3=O)CC2)cc1	74*	-9	29	15	0	-13
O=C(Cc1cccc2ccccc12)NC(NC(=S)Nc1ccccc1Cl)C(Cl)(Cl)Cl (stereo not drawn)	45	-3	4	16	-9	1
Cc1ccc(NC(=O)Nc2ccccc2)nc1	-3	-76	54*	-64	33	·
COc1ccc(-c2cn3cccc(C)c3n2)cc1Br	-13	-103	62*	-109	41	-7
Cc1ccc(S(=O)(=O)Nc2ccccc2CNc2cccc(C)n2)cc1	28	16	1	-1	0	-11
CC(C)(C)c1ccc(C(=O)NC(=S)NNC(=O)c2cccs2)cc1	56*	·	-56	·	-60*	-4
CC(=O)OCCN1C(=O)c2cccc3cc([N+](=O)[O-])cc(c23)C1=O	73*	4	7	5	-8	·
N=c1c(S(=O)(=O)c2ccc(Br)cc2)cc2c(=O)n3ccccc3nc2n1C1CCCC1	32	-10	55*	-11	24	0
CC(=O)c1cccc(NC(=O)COC(=O)C2=COCCO2)c1	-10	5	-3	12	-5	-5
Cc1ccc(S(=O)(=O)Nc2ccc(-c3nc4ccc(C)cc4s3)cc2)cc1	19	1	-8	-17	4	-7
Clc1ccc(-n2ncc3c(NCCN4CCOCC4)ncnc32)cc1	-1	-19	-58	-45	-54*	3
Cn1c(SCC(=O)N2c3ccccc3Sc3ccc(Cl)cc32)nnc1-c1ccco1	·	-5	·	4	·	-6
COc1ccc(-n2nc(C)c3c(=O)c4c([nH]c32)CCCC4)cc1	62*	19	5	10	5	0
O=S(=O)(NCC(c1cccnc1)N1CCN(Cc2ccccc2)CC1)c1ccc(Cl)cc1 (stereo not drawn)	58*	5	-17	17	1	-9
CCc1c(C)nc(SCC(=O)Nc2cccc(Br)c2)[nH]c1=O	11	3	57*	-2	21	-8
O=C(c1ccco1)c1cn(CC(=O)N2CCCc3ccccc32)c2ccccc12	11	-5	44	25	20	19*
SMILES	T cruzi inh	Jurkat NFkB inh	HSF1 activator	697 NFkB inh	HSF1 inhib	GPR7 antag
Cc1cc(C)cc(NC(=O)N2CCN(Cc3ccc4c(c3)OCO4)CC2)c1	·	-7	-63	2	-58*	1
O=C(C1COc2ccccc2O1)N1CCN(c2nc3c(F)cc(F)cc3s2)CC1 (stereo not drawn)	12	3	38	-8	4	·
COc1cc(C(=O)N2CCSCC2)ccc1OC1CCN(C(C)=O)CC1	-11	0	-66	5	-55*	-1
CCOc1ccc(CCNC(=O)CN(C)S(=O)(=O)c2ccc3c(c2)CCC(=O)N3)cc1OCC	15	15	-65	-6	-54*	-20
CCOC(=O)C1=NN(c2ccccc2)C2(S1)SC(C(C)=O)=C(C)N2c1ccccc1 (stereo not drawn)	-19	-9	18	-22	-3	-7
CCOc1ccccc1-c1cc(C(=O)N/N=C/c2cccnc2)c2ccccc2n1	-16	-5	26	22	1	·
